Laboratory results: ChEMBL document CHEMBL3612038, “N-Alkyl/aryl-4-(3-substituted-3-phenylpropyl)piperazine-1-carbothioamide as dual-action vaginal microbicides with reverse transcriptase inhibition” (Eur J Med Chem, 2015)
Converted amounts (≈) assume the structure as drawn.

How the values were obtained:
[1] = molecular target: Human immunodeficiency virus type 1 reverse transcriptase (Human immunodeficiency virus 1) (UniProt Q72547); test: Inhibition of HIV1 reverse transcriptase at 100 ug/ml incubated for 1 hr by ELISA method
Procedure, shortened: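 Non-radioactive colorimetric ELISA: template/primer with dNTPs plus HIV-1 RT in lysis buffer ± compound (100 µg/mL), 1 h at 37 °C; RT-free buffer as negative control, nevirapine as positive control. Product captured on streptavidin plate 1 h at 37 °C, detected with anti-DIG-POD and ABTS, OD 405 nm.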

[2] = Spermicidal activity in liquefied human semen assessed as reduction in motile spermatozoa incubated at 37 degC for 30 mins; type: functional, Sperm; settings: for minimal effective concentration: Homo sapiens, Sperm, Semen, 0.5 h, read-out: MEC
Procedure, shortened: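 Compounds dissolved in minimal DMSO, diluted with 0.85% saline to 1.0% test solution; liquefied human semen mixed 1:5 with test solution, vortexed 10 s; motile sperm scored by phase-contrast microscopy over 60 s in five fields. MEC = lowest concentration immobilizing 100% of sperm, still immotile after dilution with nutrient medium.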

[3] = system: Trichomonas vaginalis; test: Anti-trichomonas activity against MTZ-susceptible Trichomonas vaginalis incubated for 3 to 48 hrs by trypan blue exclusion assay; type: functional
Procedure, shortened: (§1)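 Trichomonas vaginalis trophozoites (5 × 10^4/L as printed) in TYM medium; DMSO stocks (100.0 mg/mL) serially diluted in TYM to 0.1 mg/mL, DMSO/TYM vehicle controls. Anaerobic incubation at 37 °C; viability checked 3–48 h by microscopy (200×) with trypan blue exclusion. MIC = lowest concentration killing all cells within 48 h.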

[4] = system: Trichomonas vaginalis; test: Anti-trichomonas activity against MTZ-resistant Trichomonas vaginalis incubated for 3 to 48 hrs by trypan blue exclusion assay; type: functional; procedure, shortened: as §1
[5] = system: Candida albicans; test: Antifungal activity against Candida albicans incubated for 48 hrs by broth micro-dilution method; type: functional
Procedure, shortened: (§2)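 Broth microdilution per NCCLS guidelines in RPMI 1640 buffered with MOPS; starting inoculum 1–5 × 10^3 CFU/mL; plates incubated at 35 °C, MIC read after 48 h.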

[6] = system: Cryptococcus neoformans; test: Antifungal activity against Cryptococcus neoformans incubated for 48 hrs by broth micro-dilution method; type: functional; procedure, shortened: as §2
[7] = system: Sporothrix schenckii; test: Antifungal activity against Sporothrix schenckii incubated for 48 hrs by broth micro-dilution method; type: functional; procedure, shortened: as §2
[8] = system: Trichophyton mentagrophytes; test: Antifungal activity against Trichophyton mentagrophytes incubated for 48 hrs by broth micro-dilution method; type: functional; procedure, shortened: as §2
[9] = system: Aspergillus fumigatus; test: Antifungal activity against Aspergillus fumigatus incubated for 48 hrs by broth micro-dilution method; type: functional; procedure, shortened: as §2
[10] = system: Candida parapsilosis; test: Antifungal activity against Candida parapsilosis ATCC 22019 incubated for 48 hrs by broth micro-dilution method; type: functional; settings: Lodderomyces parapsilosis, ATCC 22019, 48 h; procedure, shortened: as §2
[11] = system: HeLa; test: Cytotoxicity against human HeLa cells assessed as reduction in cell viability at 200 ug/ml incubated for 24 hrs by MTT assay; type: cell-based
Procedure, shortened: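 HeLa cells seeded at 5 × 10^4 per well, exposed 24 h to compound dilutions in culture medium or vehicle control; MTT (5 mg/mL in pH 7.4 buffer) added, formazan dissolved in DMSO, absorbance read at 540 nm.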

[12] = Effect on Lactobacillus jensenii ATCC 25258 62G assessed as effect on microbial proliferation at 200 ug/ml incubated for 24 hrs
Procedure, shortened: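 L. jensenii ATCC 25258 (strain 62G) in 6% Rogosa SL broth with 0.132% acetic acid; serial compound dilutions or vehicle in triplicate, ~1000 CFU per well, 24 h at 37 °C, humidified 5% CO2; growth read as OD610, expressed relative to control = 100.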

[13] = system: Trichomonas vaginalis; test: Resistance index, ratio of MIC for MTZ-resistant Trichomonas vaginalis to MIC for MTZ-susceptible Trichomonas vaginalis; type: functional

Row | Structure (SMILES) | inhibition [1] [%] | MEC [2] [%] | minimal effective concentration [2] [µM] | MIC [3] [µM] | MIC [4] [µM] | MIC [5] [µM] | MIC [6] [µM] | MIC [7] [µM] | MIC [8] [µM] | MIC [9] [µM] | MIC [10] [µM] | Activity [11] | Activity [12] | Ratio [13]
1 | OC(CCN1CCN(C(=S)NCCc2ccccc2)CC1)c1ccccc1 (centres undefined) | 45.3 | 0.1 | 2610 | 40.6 (≈ 15.6 µg/mL) | 163 (≈ 62.6 µg/mL) | > 81.2 | > 81.2 | > 81.2 | > 81.2 | > 81.2 | > 81.2 | Non-toxic | Non-toxic | 4
2 | OC(CCN1CCN(C(=S)NCc2ccccc2)CC1)c1ccccc1 (centres undefined) | 47.2 | 0.05 | 1350 | 169 (≈ 62.6 µg/mL) | 339 (≈ 125 µg/mL) | > 81.2 | > 81.2 | > 81.2 | > 81.2 | > 81.2 | > 81.2 | Non-toxic | Non-toxic | 2
3 | OC(Cn1cncn1)(Cn1cncn1)c1ccc(F)cc1F [FLUCONAZOLE] | – | – | – | – | – | 3.26 (≈ 0.998 µg/mL) | 6.53 (≈ 2 µg/mL) | 6.53 (≈ 2 µg/mL) | > 81.2 | > 81.2 | 6.53 (≈ 2 µg/mL) | – | – | –
4 | O=C(CCN1CCN(C(=S)NC2CCCCC2)CC1)c1ccccc1 | 47.7 | 0.05 | 1390 | 43.3 (≈ 15.6 µg/mL) | 175 (≈ 62.8 µg/mL) | 34.7 (≈ 12.5 µg/mL) | 8.6 (≈ 3.09 µg/mL) | > 81.2 | 4.33 (≈ 1.56 µg/mL) | > 81.2 | > 81.2 | Non-toxic | Non-toxic | 2
5 | O=C(CCN1CCN(C(=S)Nc2ccccc2)CC1)c1ccccc1 | 49.2 | 0.1 | 2830 | 88.5 (≈ 31.3 µg/mL) | 354 (≈ 125 µg/mL) | > 81.2 | 17.6 (≈ 6.22 µg/mL) | > 81.2 | 17.6 (≈ 6.22 µg/mL) | > 81.2 | > 81.2 | Non-toxic | Non-toxic | 2
6 | OC(CCN1CCN(C(=S)NC2CCCCC2)CC1)c1ccccc1 (centres undefined) | 24.3 | 1 | 27700 | 173 (≈ 62.6 µg/mL) | 174 (≈ 62.8 µg/mL) | > 81.2 | > 81.2 | > 81.2 | > 81.2 | > 81.2 | > 81.2 | Non-toxic | Non-toxic | 2
7 | O=C(CCN1CCN(C(=S)NCc2ccccc2)CC1)c1ccccc1 | 58.3 | 0.1 | 2720 | 85.1 (≈ 31.3 µg/mL) | 341 (≈ 125 µg/mL) | 67.9 (≈ 25 µg/mL) | 8.47 (≈ 3.11 µg/mL) | > 81.2 | 4.22 (≈ 1.55 µg/mL) | > 81.2 | > 81.2 | Non-toxic | Non-toxic | 2
8 | CCCCNC(=S)N1CCN(CCC(O)c2ccccc2)CC1 (centres undefined) | 29.1 | 0.05 | 1490 | 46.4 (≈ 15.6 µg/mL) | 187 (≈ 62.6 µg/mL) | > 81.2 | > 81.2 | > 81.2 | > 81.2 | > 81.2 | > 81.2 | Non-toxic | Non-toxic | 4
9 | Cc1ncc([N+](=O)[O-])n1CCO [METRONIDAZOLE] | – | – | – | 19.7 (≈ 3.37 µg/mL) | 293 (≈ 50.1 µg/mL) | – | – | – | – | – | – | – | – | 15
10 | FC(F)(F)c1ccc(OC(CCN2CCN(C(=S)NC3CCCCC3)CC2)c2ccccc2)cc1 (centres undefined) | 24.3 | >1 | > 19800 | 64.3 (≈ 32.5 µg/mL) | 495 (≈ 250 µg/mL) | > 81.2 | > 81.2 | > 81.2 | > 81.2 | > 81.2 | > 81.2 | Non-toxic | Non-toxic | 2
11 | OC(CCN1CCN(C(=S)Nc2ccccc2)CC1)c1ccccc1 (centres undefined) | – | 0.1 | 2820 | – | 352 (≈ 125 µg/mL) | > 81.2 | > 81.2 | > 81.2 | > 81.2 | > 81.2 | > 81.2 | Non-toxic | Non-toxic | 2
12 | CCCCNC(=S)N1CCN(CCC(Oc2ccc(C(F)(F)F)cc2)c2ccccc2)CC1 (centres undefined) | 59.6 | >1 | > 20900 | 130 (≈ 62.6 µg/mL) | 261 (≈ 125 µg/mL) | > 81.2 | > 81.2 | > 81.2 | > 81.2 | > 81.2 | > 81.2 | Non-toxic | Non-toxic | 2
13 | FC(F)(F)c1ccc(OC(CCN2CCN(C(=S)Nc3ccccc3)CC2)c2ccccc2)cc1 (centres undefined) | 21.1 | 0.05 | 1000 | 50.1 (≈ 25 µg/mL) | – | > 81.2 | > 81.2 | > 81.2 | > 81.2 | > 81.2 | > 81.2 | Non-toxic | Non-toxic | 2
14 | FC(F)(F)c1ccc(OC(CCN2CCN(C(=S)NCCc3ccccc3)CC2)c2ccccc2)cc1 (centres undefined) | 38.4 | >1 | > 19000 | 47.3 (≈ 25 µg/mL) | 118 (≈ 62.5 µg/mL) | > 81.2 | > 81.2 | > 81.2 | > 81.2 | > 81.2 | > 81.2 | Non-toxic | Non-toxic | 2
